Reference: ChEMBL document CHEMBL1949566 (Bioorg Med Chem Lett, 2012)
Activity calls are given as the source filed them. The rule behind the calls is not given here.

Legend:
Rattus norvegicus [1] = species: Rattus norvegicus; experiment: Displacement of [125I]angiotensin 2 from angiotensin 2 receptor type 1 in Sprague-Dawley rat adrenal cortex membranes at 10 uM after 60 mins by gamma counting; assay type: cell membranes; details: Membrane
Rattus norvegicus [2] = experiment: Antihypertensive activity in iv dosed pithed rat model assessed as inhibition of angiotensin 2-induced pressor response by gould pressure transducer-coupled grass polygraphy; assay type: functional
Method in brief: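 Pithed rats had blood pressure recorded by an arterial catheter to a pressure transducer/polygraph. After about 60 min of stabilization, AngII (100 ng/kg iv) was given three times at 15 min intervals to set a basal pressor response. Compound was then given iv, followed by AngII 100 ng/kg iv. ED50 for 50% inhibition of maximal pressor response came from the dose–pressure curve.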

[3] = Displacement of [125I]angiotensin 2 from angiotensin 2 receptor type 1 in Sprague-Dawley rat adrenal cortex membranes after 60 mins by gamma counting; assay type: cell membranes, Membrane
Method in brief: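 Adrenal cortex membranes came from male Sprague–Dawley rats (200–250 g); the pellet was taken by differential centrifugation up to 100,000 g. Membranes (60–70 µg protein/assay) were suspended in 50 mM Tris–HCl, 10 mM MgCl2, 0.25% BSA, pH 7.4, with [125I]AngII (0.05 nM) and test compound (3×10^-12 to 10^-6 M, DMSO). Incubation ran 60 min at 25 °C and ended by GF/B filtration. IC50 is 50% inhibition of binding.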

[4] = target: T1, Type-1 angiotensin II receptor (Oryctolagus cuniculus, UniProt P34976); experiment: Antagonist activity at angiotensin 2 receptor type 1 in New Zealand White rabbit descending thoracic aorta rings assessed as inhibition of angiotensin 2-induced contraction preincubated for 30 mins prior angiotensin 2 challenge; assay type: functional, tissue-based
T1 sequence (P34976 whole entry): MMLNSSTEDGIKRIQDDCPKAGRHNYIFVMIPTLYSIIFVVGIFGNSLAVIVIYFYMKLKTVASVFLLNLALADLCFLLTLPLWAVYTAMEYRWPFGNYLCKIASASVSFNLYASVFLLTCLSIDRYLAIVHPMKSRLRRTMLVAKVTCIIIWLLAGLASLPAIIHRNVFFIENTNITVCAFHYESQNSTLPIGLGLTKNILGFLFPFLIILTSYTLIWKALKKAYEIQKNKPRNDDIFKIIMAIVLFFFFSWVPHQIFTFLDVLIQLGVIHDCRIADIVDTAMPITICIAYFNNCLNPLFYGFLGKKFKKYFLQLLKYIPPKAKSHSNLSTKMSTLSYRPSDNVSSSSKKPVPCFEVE
Method in brief: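 Aortic rings held at 2 g resting tension and equilibrated 60 min with repeated washing in Krebs bicarbonate solution. Responsiveness was checked with AngII, then a control cumulative AngII concentration–contractile response curve was run. After washout, test substance was incubated 30 min and a second AngII curve obtained.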

Rattus norvegicus [5] = experiment: Ratio of losartan ED50 to compound ED50 for antihypertensive activity in iv dosed pithed rat model assessed as inhibition of angiotensin 2-induced pressor response; assay type: functional
[6] = Oral steady-state volume of distribution in Sprague-Dawley rat at 3 mg/kg; assay type: ADME, organism-based; set-up: dose 3 mg/kg; details: in vivo, read-out: Vss/F
Method in brief: (§1)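 Male Sprague–Dawley rats (n = 7) given a single oral dose of 3 mg/kg. AUC, Cmax, Tmax, t1/2, Cl/F and Vss/F were derived from plasma profiles and reported as mean ± S.D.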

Rattus norvegicus [7] = experiment: Drug excretion in Sprague-Dawley rat at 3 mg/kg, po; assay type: ADME, organism-based; set-up: dose 3 mg/kg, route oral; details: in vivo
Rattus norvegicus [8] = experiment: Effect on basal heart rate in furosemide treated rat high-renin model at 10 mg/kg, po up to 8 hrs; assay type: ADME, organism-based; set-up: dose 10 mg/kg, route oral; details: in vivo
Method in brief: (§2)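 Furosemide 10 mg/kg sc was given 20 and 2 h before the experiment, with food and water withdrawn for 24 h. Mean arterial pressure and heart rate were recorded by polygraph. After about 60 min of stabilization, 10 mg/kg was given orally. Readings were taken at 20, 40 and 60 min, then every 30 min to 8 h.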

[9] = Tmax in Sprague-Dawley rat at 3 mg/kg, po; assay type: ADME, organism-based; set-up: dose 3 mg/kg, route oral; details: in vivo; method in brief: as §1
[10] = AUC in Sprague-Dawley rat at 3 mg/kg, po; assay type: ADME, organism-based; set-up: dose 3 mg/kg, route oral; details: plasma; method in brief: as §1
[11] = Toxicity in po dosed rat assessed maximum tolerated dose; assay type: organism-based; details: in vivo
Method in brief: (§3)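 Maximum tolerated dose from a single oral administration.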

Rattus norvegicus [12] = experiment: Antihypertensive activity in conscious spontaneously hypertensive rat assessed as decrease in mean arterial blood pressure at 10 mg/kg, po at 5 hrs post dose; assay type: functional, Artery; set-up: scale not given: the % may be the effect or the level left
Method in brief: (§4)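 SHRs were acclimatized 10 weeks, then habituated for 7 days to 37 °C chamber prewarming for 10 min, restraint and a tail cuff with pulse sensor. After stabilization, 10 mg/kg was given orally.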

[13] = Half life in Sprague-Dawley rat at 3 mg/kg, po; assay type: ADME, organism-based; set-up: dose 3 mg/kg, route oral; details: in vivo; method in brief: as §1
[14] = Toxicity in po dosed mouse assessed maximum tolerated dose; assay type: organism-based; details: in vivo; method in brief: as §3
[15] = Apparent oral clearance in Sprague-Dawley rat at 3 mg/kg; assay type: ADME, organism-based; set-up: dose 3 mg/kg, route oral; details: in vivo; method in brief: as §1
[16] = Cmax in Sprague-Dawley rat at 3 mg/kg, po; assay type: ADME, organism-based; set-up: dose 3 mg/kg, route oral; details: in vivo; method in brief: as §1
[17] = target: T2, Type-1 angiotensin II receptor (Oryctolagus cuniculus) (UniProt P34976); experiment: Ratio of losartan IC50 to compound IC50 for antagonist activity at angiotensin 2 receptor type 1 in New Zealand White rabbit descending thoracic aorta rings; assay type: functional, tissue-based
T2 sequence (whole entry): T1 sequence (P34976 whole entry)

Rattus norvegicus [18] = species: Rattus norvegicus; experiment: Ratio of losartan IC50 to compound IC50 for displacement of [125I]angiotensin 2 from angiotensin 2 receptor type 1 in Sprague-Dawley rat adrenal cortex membranes; assay type: cell membranes; details: Membrane
[19] = target: T2, Type-1 angiotensin II receptor (Oryctolagus cuniculus); experiment: Antagonist activity at angiotensin 2 receptor type 1 in New Zealand White rabbit descending thoracic aorta rings assessed as inhibition of KCl-induced contraction preincubated for 30 mins prior KCl challenge; assay type: functional, tissue-based
[20] = target: T2, Type-1 angiotensin II receptor (Oryctolagus cuniculus); experiment: Antagonist activity at angiotensin 2 receptor type 1 in New Zealand White rabbit descending thoracic aorta rings assessed as inhibition of noradrenaline-induced contraction preincubated for 30 mins prior noradrenaline challenge; assay type: functional, tissue-based
Rattus norvegicus [21] = experiment: Antihypertensive activity in conscious spontaneously hypertensive rat assessed as decrease in mean arterial blood pressure at 10 mg/kg, po up to 5 hrs; assay type: functional, organism-based; set-up: dose 10 mg/kg; details: Artery; method in brief: as §4
Rattus norvegicus [22] = experiment: Antihypertensive activity in conscious spontaneously hypertensive rat assessed as decrease in mean arterial blood pressure at 10 mg/kg, po up to 24 hrs; assay type: functional, organism-based; set-up: dose 10 mg/kg; details: Artery; method in brief: as §4
Rattus norvegicus [23] = experiment: Antihypertensive activity in furosemide treated rat high-renin model assessed as decrease in mean arterial pressure at 10 mg/kg, po up to 8 hrs; assay type: functional, organism-based; set-up: dose 10 mg/kg; details: Artery; method in brief: as §2

Compound | ED50 (Rattus norvegicus [2]) [mg/kg] | IC50 [3] [nM] | IC50 [4] [nM] | further results
CCCCc1nc(C)c(CC(=O)N2CCCC2)c(=O)n1Cc1ccc(-c2ccccc2-c2nnn[nH]2)cc1 | 0.056 | 59.2 | 1.58 | inhibition (Rattus norvegicus [1]): 76.7%
CCCCc1nc(C)c(CC(=O)N2CCCCC2)c(=O)n1Cc1ccc(-c2ccccc2-c2nnn[nH]2)cc1 | 0.063 | 63.3 | – | inhibition (Rattus norvegicus [1]): 71.7%
CCCCc1nc(C)c(CC(=O)N2CC(C)OC(C)C2)c(=O)n1Cc1ccc(-c2ccccc2-c2nnn[nH]2)cc1 (stereo unspecified) | 0.029 | 24 | 1.03 | –
CCCCc1nc(C)c(CCC(=O)N2CCC[C@H]2C(=O)OC)c(=O)n1Cc1ccc(-c2ccccc2-c2nnn[nH]2)cc1 | 0.063 | 58.5 | – | –
CCCCc1nc(C)c(CCC(=O)N2CCCCC2)c(=O)n1Cc1ccc(-c2ccccc2-c2nnn[nH]2)cc1 | 0.164 | 64.7 | – | –
CCCCc1nc(C)c(CC(=O)N(CC)CC)c(=O)n1Cc1ccc(-c2ccccc2-c2nnn[nH]2)cc1 | 0.089 | – | 30.8 | –
CCCCc1nc(C)c(CC(=O)N2CCSCC2)c(=O)n1Cc1ccc(-c2ccccc2-c2nnn[nH]2)cc1 | 0.038 | 9 | – | –
CCCCc1nc(C)c(CCC(=O)O)c(=O)n1Cc1ccc(-c2ccccc2-c2nnn[nH]2)cc1 | 0.094 | 306 | – | inhibition (Rattus norvegicus [1]): 27.9%
CCCCc1nc(C)c(CC(=S)N(CC)CC)c(=O)n1Cc1ccc(-c2ccccc2-c2nnn[nH]2)cc1 | 0.023 | 6.27 | 1.31 | –
CCCCc1nc(C)c(CC(=O)N2CCN(C)CC2)c(=O)n1Cc1ccc(-c2ccccc2-c2nnn[nH]2)cc1 | – | 19 | – | –
CCCCc1nc(C)c(CC(=O)N2CCOCC2)c(=O)n1Cc1ccc(-c2ccccc2-c2nnn[nH]2)cc1 | 0.018 | 23 | – | Ratio ED50 (Rattus norvegicus [5]): 19
CCCCc1nc(C)c(CC(=O)N2CCC[C@H]2C(=O)OC)c(=O)n1Cc1ccc(-c2ccccc2-c2nnn[nH]2)cc1 | 0.043 | 59.3 | – | –
CCCCc1nc(C)c(CCC(=O)OCC)c(=O)n1Cc1ccc(-c2ccccc2-c2nnn[nH]2)cc1 | 0.066 | 131 | 2.51 | –
CCCCc1nc(C)c(CC(=S)N(C)C)c(=O)n1Cc1ccc(-c2ccccc2-c2nnn[nH]2)cc1 [listing 1 of 2 here] | 0.018 | 0.13 | 0.42 | Ratio ED50 (Rattus norvegicus [5]): 19
CCCCc1nc(C)c(CCC(=O)N2CC(C)OC(C)C2)c(=O)n1Cc1ccc(-c2ccccc2-c2nnn[nH]2)cc1 (stereo unspecified) | 0.228 | 72.6 | 13.1 | –
CCCCc1nc(C)c(CC(=O)N2CCC[C@H]2C(N)=O)c(=O)n1Cc1ccc(-c2ccccc2-c2nnn[nH]2)cc1 | 0.023 | 17 | – | –
CCCc1nc(C)c(CC(=O)N(CC)CC)c(=O)n1Cc1ccc(-c2ccccc2-c2nnn[nH]2)cc1 | – | – | 4.69 | –
CCCCc1nc(C)c(CC(=S)N2CCCCCC2)c(=O)n1Cc1ccc(-c2ccccc2-c2nnn[nH]2)cc1 | 0.034 | 8.04 | 6.11 | –
CCCCc1nc(C)c(CC(=O)OCC)c(=O)n1Cc1ccc(-c2ccccc2-c2nnn[nH]2)cc1 | 0.108 | 66.2 | – | –
CCCCc1nc(C)c(CCC(=O)N2CCSCC2)c(=O)n1Cc1ccc(-c2ccccc2-c2nnn[nH]2)cc1 | 0.204 | 28 | – | –
CCCCc1nc(C)c(CC(=S)N(C)C)c(=O)n1Cc1ccc(-c2ccccc2-c2nnn[n-]2)cc1.O.O.O.[K+] | – | – | – | Vd/F [6]: 37.3 L/kg; Ae (Rattus norvegicus [7]): Active; Activity (Rattus norvegicus [8]): Non-toxic; Tmax [9]: 6 min; AUC [10]: 678 ng·h/mL; MTD [11]: > 2000 mg/kg; Activity (Rattus norvegicus [12]): 75%; half-life [13]: 5.3 h; MTD [14]: > 2000 mg/kg; CL/F [15]: 84 mL/min/kg; Cmax [16]: 242 ng/mL
CCCCc1nc(C)c(CC(=O)O)c(=O)n1Cc1ccc(-c2ccccc2-c2nnn[nH]2)cc1 | 0.13 | 431 | – | inhibition (Rattus norvegicus [1]): 3.65%
CCCCc1nc(C)c(CC(=O)N(C)C)c(=O)n1Cc1ccc(-c2ccccc2-c2nnn[nH]2)cc1 | 0.018 | – | – | inhibition (Rattus norvegicus [1]): 71.7%; Ratio ED50 (Rattus norvegicus [5]): 19
CCCCc1nc(C)c(CC(=S)N(C)C)c(=O)n1Cc1ccc(-c2ccccc2-c2nnn[nH]2)cc1 [listing 2 of 2 here] | – | – | – | Ratio IC50 [17]: 145; Ratio IC50 (Rattus norvegicus [18]): 615; inhibition [19]: inactive; inhibition [20]: inactive; Activity (Rattus norvegicus [21]): Active; Activity (Rattus norvegicus [22]): Active; Activity (Rattus norvegicus [23]): Active
CCCCc1nc(C)c(CCC(=O)N2CCOCC2)c(=O)n1Cc1ccc(-c2ccccc2-c2nnn[nH]2)cc1 | 0.143 | 60 | – | –
CCCCc1nc(Cl)c(CO)n1Cc1ccc(-c2ccccc2-c2nnn[nH]2)cc1 [LOSARTAN] | 0.336 | 80 | – | –
CCCCc1nc(C)c(CCC(=O)N2CCCC2)c(=O)n1Cc1ccc(-c2ccccc2-c2nnn[nH]2)cc1 | 0.206 | 70.5 | – | –
CCCc1nc(C)c(CC(=O)O)c(=O)n1Cc1ccc(-c2ccccc2-c2nnn[nH]2)cc1 | – | – | 27.1 | –
